Source: ChEMBL document CHEMBL2439996, “Phenyl substituted 3-hydroxypyridin-2(1H)-ones: inhibitors of influenza A endonuclease” (Bioorg Med Chem, 2013)

Key:
[1] = Inhibition of endonuclease activity of Influenza A virus H1N1 RNA-dependent RNA polymerase expressed in Escherichia coli BL21 using 6FAM-TGGCAATATCAGCTCCACA-MGBNFQ as substrate after 5 to 240 mins by fluorescence assay
Outline: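 PA_N (pandemic H1N1 endonuclease, residues 1-204, His-tag removed, SEC-purified). Inhibitor serially diluted, DMSO at most 2.5% (v/v). Ex 488/em 518 read at 5, 120, 240 min at 37 °C. IC50 by nonlinear regression of fluorescence change, mean of triplicates ± SEM.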

HEK293 = test: Cytotoxicity against human HEK293 cells after 4 days by MTT assay; format: cell-based; conditions: HEK293, 96 h
Outline: (§1)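 MTT microtiter assay; cells kept at 37 °C, 5% CO2 in DMEM with regular passage. Wells seeded with 3,000 cells each, exposed continuously for four days to varying drug concentrations in triplicate, with a drug-free control. MTT read at end of day 4 to give IC50.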

MDCK = test: Cytotoxicity against MDCK cells after 4 days by MTT assay; format: cell-based; conditions: Canis lupus familiaris, 96 h; outline: as §1

| SMILES | IC50 [1] | IC50 (HEK293) | IC50 (MDCK) |
| --- | --- | --- | --- |
| O=c1[nH]c(-c2ccc(-c3nnn[nH]3)cc2)ccc1O | 0.085 µM | ≥ 28 µM | > 100 µM |
| O=c1[nH]ccc(-c2ccccc2)c1O | 35 µM | > 100 µM | > 100 µM |
| O=c1[nH]ccc(-c2ccc(F)cc2)c1O | > 200 µM | > 100 µM | > 100 µM |
| N#Cc1ccc(-c2cc(O)c(=O)[nH]c2-c2ccc(C#N)cc2)cc1 | 0.103 µM | ≥ 28 µM | 40 µM |
| O=c1[nH]cc(-c2ccc(-c3nnn[nH]3)cc2)cc1O | 0.368 µM | 80 µM | > 100 µM |
| O=c1[nH]c(-c2ccccc2)ccc1O | 0.87 µM | ≥ 28 µM | 60 µM |
| N#Cc1ccc(-c2c[nH]c(=O)c(O)c2)cc1 | 3.83 µM | > 100 µM | > 100 µM |
| O=c1[nH]c(-c2ccc(F)cc2)ccc1O | 0.43 µM | > 100 µM | > 100 µM |
| N#Cc1ccc(-c2ccc(O)c(=O)[nH]2)cc1 | 0.802 µM | ≥ 28 µM | > 100 µM |
| O=c1[nH]c(-c2ccc(-c3nnn[nH]3)cc2)c(-c2ccc(-c3nnn[nH]3)cc2)cc1O | 0.285 µM | > 100 µM | > 100 µM |
| O=c1[nH]cc(-c2ccc(F)cc2)cc1O | 0.73 µM | > 100 µM | > 100 µM |
| O=c1[nH]cc(-c2ccccc2)cc1O | 2.1 µM | ≥ 28 µM | 80 µM |
| O=c1[nH]c(-c2ccccc2)c(-c2ccccc2)cc1O | 0.047 µM | ≥ 28 µM | > 100 µM |
| O=c1[nH]c(-c2ccc(F)cc2)c(-c2ccc(F)cc2)cc1O |  | > 100 µM | > 100 µM |
